The record followed here is ChEMBL document CHEMBL4425120, “N1-Azinylsulfonyl-1H-indoles: 5-HT6 Receptor Antagonists with Procognitive and Antidepressant-Like Properties” (ACS Med Chem Lett, 2016).

Series [1] addresses T1, 5-hydroxytryptamine receptor 6 (Homo sapiens, UniProt P50406). The series is described as follows: Displacement of [3H]-LSD from human 5-HT6 receptor expressed in HEK293 cells by microbeta liquid scintillation counting. The format is cell-based. A digest of the protocol:
(§1)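 Ki values reported as the mean of two independent radioligand binding experiments.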

Series [2] has as its system Rattus norvegicus. The series is described as follows: Cognitive enhancing effect in Sprague-Dawley rat assessed as reversal of PCP induced memory deficit at 0.3 to 1 mg/kg, ip administered 1 hour and 15 mins before familiarization phase by novel object recognition test. It is filed as functional, organism-based. In a few lines:
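Novel object recognition in rats with PCP-induced memory deficit; compounds given i.p.; groups compared with vehicle and with PCP; N = 7–12 animals per group; mean ± SEM.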

For series [3], the system named is Rattus norvegicus. The series can be described thus: Antidepressant activity in Sprague-Dawley rat assessed as increase in climbing time at 3 mg/kg, ip adminstered 60 mins prior to testing measured for 5 mins by forced swimming test. The format is functional, organism-based. A digest of the protocol:
(§2)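 Modified forced swim test in rats, compounds given i.p.; immobility and climbing times scored against a vehicle-treated group; N = 7–8 animals per group; mean ± SEM.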

The nature of series [4]: Toxicity in Sprague-Dawley rat assessed as effect on locomotory activity at 0.3 to 3 mg/kg, ip measured for 5 mins by open field test. The format is organism-based. To be noted: in vivo.
Series [5] has as its system Rattus norvegicus. The series can be described thus: Antianxietic activity in ip dosed Wistar rat assessed as increase in number of licks accepted measured for 5 mins by Vogel conflict drinking test. It is filed as functional. To be noted: read-out: MED.
Series [6] has as its system Rattus norvegicus. The series can be described thus: Antianxietic activity in ip dosed Wistar rat assessed as increase in number of shocks accepted measured for 5 mins by Vogel conflict drinking test. The following applies: read-out: MED. The format is functional.
Series [7] concerns the target 5-hydroxytryptamine receptor 6 (Rattus norvegicus, UniProt P31388). The series is described as follows: Displacement of [3H]Lu AE60157 from rat brain 5-HT6 receptor.
Series [8] has as its system Rattus norvegicus. The series is described as follows: Antidepressant activity in Sprague-Dawley rat assessed as reduction in immobility time at 3 mg/kg, ip adminstered 60 mins prior to testing measured for 5 mins by forced swimming test. It is filed as functional, organism-based. A digest of the protocol:
as §2

Series [9] deals with T2, 5-hydroxytryptamine receptor 1A (Homo sapiens, UniProt P08908).
T2 sequence (P08908 whole entry): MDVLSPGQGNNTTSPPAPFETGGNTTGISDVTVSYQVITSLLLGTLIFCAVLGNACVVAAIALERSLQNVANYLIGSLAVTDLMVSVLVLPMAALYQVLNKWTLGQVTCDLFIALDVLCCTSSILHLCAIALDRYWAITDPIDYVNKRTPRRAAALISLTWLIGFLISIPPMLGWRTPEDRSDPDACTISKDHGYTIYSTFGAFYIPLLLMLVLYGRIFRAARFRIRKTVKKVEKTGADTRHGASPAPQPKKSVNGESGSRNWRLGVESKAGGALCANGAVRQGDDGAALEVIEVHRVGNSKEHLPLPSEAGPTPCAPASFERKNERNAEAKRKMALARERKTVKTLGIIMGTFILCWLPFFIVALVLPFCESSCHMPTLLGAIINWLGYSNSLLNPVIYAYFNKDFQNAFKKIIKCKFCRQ
The series can be described thus: Displacement of [3H]-8-OH-DPAT from human 5-HT1A receptor expressed in HEK293 cells by microbeta liquid scintillation counting. It is filed as cell-based. In a few lines: as §1

In series [10] the target is 5-hydroxytryptamine receptor 2A (Homo sapiens, UniProt P28223). The series can be described thus: Displacement of [3H]-Ketanserin from human 5-HT2A receptor expressed in HEK293 cells by microbeta liquid scintillation counting. It is filed as cell-based. A digest of the protocol:
as §1

Series [11] has as its target 5-hydroxytryptamine receptor 7 (Homo sapiens, UniProt P34969). The series is described as follows: Displacement of [3H]-5-CT from human 5-HT7B receptor expressed in HEK293 cells by microbeta liquid scintillation counting. The format is cell-based. In a few lines: as §1
A further series has as its target D(2) dopamine receptor (Homo sapiens, UniProt P14416). The series is described as follows: Displacement of [3H]-Raclopride from human D2L receptor expressed in HEK293 cells by microbeta liquid scintillation counting. The format is cell-based. A digest of the protocol: as §1
The species named for series [12] is Homo sapiens. The series can be described thus: Selectivity ratio of Ki for human 5-HT1A receptor expressed in HEK293 cells to Ki for human 5-HT6 receptor expressed in HEK293 cells. The format is cell-based.
Series [13] is filed under the species Homo sapiens. The series can be described thus: Selectivity ratio of Ki for human 5-HT2A receptor expressed in HEK293 cells to Ki for human 5-HT6 receptor expressed in HEK293 cells. It is filed as cell-based.
Series [14] is filed under the species Homo sapiens. The series can be described thus: Selectivity ratio of Ki for human 5-HT7B receptor expressed in HEK293 cells to Ki for human 5-HT6 receptor expressed in HEK293 cells. The format is cell-based.
Series [15] is filed under the species Homo sapiens. The series is described as follows: Selectivity ratio of Ki for human D2L receptor expressed in HEK293 cells to Ki for human 5-HT6 receptor expressed in HEK293 cells. The format is cell-based.
For series [16], the target named is T1, 5-hydroxytryptamine receptor 6. The series can be described thus: Inhibition of 5-HT6 receptor (unknown origin).

pKi: −log10 of the molar value. Activity calls are given as the source filed them. The calls are words filed in the database; no cut-off is given here.

Sequence of 5-hydroxytryptamine receptor 2A (P28223 whole entry): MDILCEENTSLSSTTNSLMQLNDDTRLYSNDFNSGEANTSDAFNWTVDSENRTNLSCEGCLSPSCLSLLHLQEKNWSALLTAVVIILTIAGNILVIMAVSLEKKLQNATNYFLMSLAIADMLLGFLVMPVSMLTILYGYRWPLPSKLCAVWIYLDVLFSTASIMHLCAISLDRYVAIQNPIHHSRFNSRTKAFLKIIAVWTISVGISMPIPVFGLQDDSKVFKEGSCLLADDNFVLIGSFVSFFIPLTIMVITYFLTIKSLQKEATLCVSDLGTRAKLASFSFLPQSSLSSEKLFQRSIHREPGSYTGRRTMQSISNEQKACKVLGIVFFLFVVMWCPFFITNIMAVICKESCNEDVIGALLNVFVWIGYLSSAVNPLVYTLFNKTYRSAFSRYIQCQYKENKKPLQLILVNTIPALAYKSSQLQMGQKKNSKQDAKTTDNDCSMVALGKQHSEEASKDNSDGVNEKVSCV
T1 sequence (P50406 whole entry): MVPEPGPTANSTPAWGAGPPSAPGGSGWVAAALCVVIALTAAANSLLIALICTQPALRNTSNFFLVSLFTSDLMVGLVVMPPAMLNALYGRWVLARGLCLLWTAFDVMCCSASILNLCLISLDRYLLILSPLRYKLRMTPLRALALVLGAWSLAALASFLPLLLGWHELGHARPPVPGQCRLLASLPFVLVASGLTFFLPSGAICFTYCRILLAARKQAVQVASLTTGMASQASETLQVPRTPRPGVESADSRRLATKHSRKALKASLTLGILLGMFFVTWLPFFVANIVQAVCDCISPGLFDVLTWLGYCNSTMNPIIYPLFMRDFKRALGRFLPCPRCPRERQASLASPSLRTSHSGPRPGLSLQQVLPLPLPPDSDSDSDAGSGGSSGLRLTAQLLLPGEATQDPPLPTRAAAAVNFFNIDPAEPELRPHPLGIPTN
Sequence of 5-hydroxytryptamine receptor 7 (P34969 whole entry): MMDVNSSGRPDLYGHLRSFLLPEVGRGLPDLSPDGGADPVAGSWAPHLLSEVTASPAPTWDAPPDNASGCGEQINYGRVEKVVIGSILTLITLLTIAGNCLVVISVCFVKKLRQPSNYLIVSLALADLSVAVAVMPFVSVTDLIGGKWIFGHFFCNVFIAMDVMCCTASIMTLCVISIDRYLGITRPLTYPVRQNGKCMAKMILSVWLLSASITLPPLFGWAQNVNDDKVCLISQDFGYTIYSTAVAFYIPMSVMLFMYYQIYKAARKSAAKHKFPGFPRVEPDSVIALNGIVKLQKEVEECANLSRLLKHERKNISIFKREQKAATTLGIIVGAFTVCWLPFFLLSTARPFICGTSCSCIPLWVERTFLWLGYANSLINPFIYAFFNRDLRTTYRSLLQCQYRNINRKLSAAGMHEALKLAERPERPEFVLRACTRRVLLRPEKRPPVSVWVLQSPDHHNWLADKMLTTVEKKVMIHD
Sequence of D(2) dopamine receptor (P14416 whole entry): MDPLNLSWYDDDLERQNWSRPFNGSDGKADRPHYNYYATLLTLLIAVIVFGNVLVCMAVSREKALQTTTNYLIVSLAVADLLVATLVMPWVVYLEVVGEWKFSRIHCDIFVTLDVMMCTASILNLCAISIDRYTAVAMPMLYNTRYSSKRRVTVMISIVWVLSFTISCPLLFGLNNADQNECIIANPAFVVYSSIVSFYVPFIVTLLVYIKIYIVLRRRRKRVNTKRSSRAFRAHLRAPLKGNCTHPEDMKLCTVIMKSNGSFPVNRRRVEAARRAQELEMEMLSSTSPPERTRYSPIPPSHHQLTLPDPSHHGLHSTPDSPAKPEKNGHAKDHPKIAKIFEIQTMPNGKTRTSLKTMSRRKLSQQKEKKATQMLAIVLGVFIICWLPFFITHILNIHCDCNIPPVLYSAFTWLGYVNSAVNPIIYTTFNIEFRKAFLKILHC
Sequence of 5-hydroxytryptamine receptor 6 (Rattus norvegicus, UniProt P31388) (P31388 whole entry): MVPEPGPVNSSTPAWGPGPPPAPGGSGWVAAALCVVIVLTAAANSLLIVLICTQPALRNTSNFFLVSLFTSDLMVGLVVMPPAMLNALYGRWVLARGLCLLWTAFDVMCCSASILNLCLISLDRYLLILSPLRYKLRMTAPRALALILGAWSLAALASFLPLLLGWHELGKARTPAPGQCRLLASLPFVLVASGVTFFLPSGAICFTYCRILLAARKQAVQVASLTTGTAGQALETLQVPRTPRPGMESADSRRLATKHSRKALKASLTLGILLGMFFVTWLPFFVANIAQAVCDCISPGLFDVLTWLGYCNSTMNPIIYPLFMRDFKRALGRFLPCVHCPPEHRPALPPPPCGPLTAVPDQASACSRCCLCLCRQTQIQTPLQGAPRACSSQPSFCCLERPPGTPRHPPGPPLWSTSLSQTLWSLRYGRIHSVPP

Take `O=S(=O)(c1ccc2ncccc2c1)n1cc(C2=CCNCC2)c2ccc(Cl)cc21`: the pKi in series [1] was 6.95.

Compound `Cc1c(C2=CCNCC2)c2ccccc2n1S(=O)(=O)c1ccc2cccnc2c1` had a pKi in series [1] of 7.74.

In series [1], `O=S(=O)(c1ccc2cccnc2c1)n1cc(C2=CCNCC2)c2ccccc21` showed a pKi of 8.15.

With `O=S(=O)(c1cnc2ccccc2c1)n1cc(C2=CCNCC2)c2ccccc21`, the negative-log Ki (pKi) in [1] is 7.89.

As for `O=S(=O)(c1ccccc1)c1cnc2c(N3CCNCC3)cccc2c1` [INTEPIRDINE], the outcome with Rattus norvegicus [2], with Rattus norvegicus [3] and with Rattus norvegicus [8] was Active. For the same compound, the Activity result in [4] is recorded as “Non-Toxic”. The minimal effective dose with Rattus norvegicus [5] and with Rattus norvegicus [6] was 3 mg/kg each time. In series [7], this compound had a pKi of 9.63.

In series [1], `COc1ccc2c(c1)c(C1=CCNCC1)cn2S(=O)(=O)c1cc2ccccc2cn1` had a pKi of 8.22.

Take `COc1ccc2c(c1)c(C1=CCNCC1)cn2S(=O)(=O)c1ccc2ncccc2c1`: the pKi in series [1] is 7.85.

On to `COc1ccc2c(c1)c(C1CCNCC1)cn2S(=O)(=O)c1cncc2ccccc12`, for which the negative logarithm of the Ki (pKi) in series [1] was 7.62.

As to `O=S(=O)(c1cncc2ccccc12)n1cc(C2=CCNCC2)c2cc(Cl)ccc21`, in [1], the pKi is 7.74.

On to `O=S(=O)(c1ccc2ncccc2c1)n1cc(C2=CCNCC2)c2ccccc21`, for which the pKi is 7.70 in series [1]; 5.73 in series [9]; 5.85 in series [10]; 5.18 in series [11]; 5.85 at D(2) dopamine receptor. The Ratio Ki in the series filed under Homo sapiens [12], in the series listed under Homo sapiens [13], in the series listed under Homo sapiens [14] and in the series listed under Homo sapiens [15] was 70 throughout.

In [16], `CSc1nn2c(C)cc(C)nc2c1S(=O)(=O)c1ccccc1` showed a pKi of 8.68.

`COc1ccc2c(c1)c(C1=CCNCC1)cn2S(=O)(=O)c1cnc2ccccc2c1` had a negative-log Ki (pKi) in [1] of 8.10.

In turn, `CCCCN1CC=C(c2cn(S(=O)(=O)c3ccc4cccnc4c3)c3ccc(OC)cc23)CC1` had a negative-log Ki (pKi) in [1] of 6.66.

As for `COc1ccc2c(c1)c(C1=CCNCC1)cn2S(=O)(=O)c1cccc2ncccc12`, the pKi in [1] was 8.40; in [9] it was 5.53; in series [10], 5.81; in series [11], 5.63; on D(2) dopamine receptor, 6.52. The Ratio Ki in the series filed under Homo sapiens [12], in the series listed under Homo sapiens [13], in the series listed under Homo sapiens [14] and in the series filed under Homo sapiens [15] was 70 each time.

In series [1], `O=S(=O)(c1cncc2ccccc12)n1cc(C2=CCNCC2)c2ccccc21` had a pKi of 8.30.

Consider `O=S(=O)(c1cnc2ccccc2c1)n1cc(C2=CCNCC2)c2ccc(Cl)cc21`, for which the pKi in series [1] was 7.43.

In series [1], `O=S(=O)(c1cc2ccccc2cn1)n1cc(C2=CCNCC2)c2ccccc21` had a negative logarithm of the Ki (pKi) of 7.92.

In the case of `Cc1c(C2=CCNCC2)c2ccccc2n1S(=O)(=O)c1cc2ccccc2cn1`, the negative logarithm of the Ki (pKi) in [1] was 7.70.

`O=S(=O)(c1cc2ccccc2cn1)n1cc(C2=CCNCC2)c2ccc(Cl)cc21`: the pKi in [1] is 6.99.

In series [1], `COc1ccc2c(c1)c(C1=CCN(C)CC1)cn2S(=O)(=O)c1ccc2cccnc2c1` had a negative-log Ki (pKi) of 7.09.

For `O=S(=O)(c1cnc2ccccc2c1)n1cc(C2=CCNCC2)c2cc(Cl)ccc21`, the negative-log Ki (pKi) in series [1] was 7.96.

In the case of `O=S(=O)(c1cccc2ncccc12)n1cc(C2=CCNCC2)c2cc(Cl)ccc21`, the pKi in series [1] is 7.96.

Take `CCCN1CC=C(c2cn(S(=O)(=O)c3ccc4cccnc4c3)c3ccc(OC)cc23)CC1`: in series [1], the pKi is 6.61.

In series [1], `O=S(=O)(c1ccc2cccnc2c1)n1cc(C2=CCNCC2)c2ccc(Cl)cc21` had a pKi of 7.66.

`COc1ccc2c(c1)c(C1CCNCC1)cn2S(=O)(=O)c1ccc2cccnc2c1`: the pKi in series [1] is 7.52.

As for `O=S(=O)(c1ccc2cccnc2c1)n1cc(C2=CCNCC2)c2cc(Cl)ccc21`, the pKi in series [1] was 8.05; in series [9] it was 5.61; in series [10], 5.59; in series [11] it was 5.14; at D(2) dopamine receptor it was 5.93. The Ratio Ki in the series listed under Homo sapiens [12], in the series listed under Homo sapiens [13], in the series listed under Homo sapiens [14] and in the series listed under Homo sapiens [15] was 70 in each case.
